Results collected from several papers.
Each line is one published result; the experiments were not run side by side.
Read-out: cell growth or viability

SMILES | cell line | test | conditions | IC50 [µM]
CCN1[C@@H](C(=O)NC23CCC(C(=O)O)(CC2)CC3)[C@H](c2cccc(Cl)c2F)[C@]2(C(=O)Nc3cc(Cl)ccc32)C12CCCCC2 | U2OS | resazurin | 72 h | > 1
Nc1ccc(/C=C/C(=O)N2CCc3c(oc4c(-c5ccc(F)cc5)cc(-c5cnc(C(=O)N6CCC(F)(F)CC6)nc5)cc34)C2)cn1 | U2OS | CCK-8 | 72 h | 0.95
Cc1nc(Nc2ccc3c(c2)C(C)(C)C(=O)N3)c2ccccc2n1 | H22 | MTT | – | > 50
C=CC(=O)NC1CCN(c2ncc3ncnc(Nc4ccc(Oc5ccc6c(c5)ncn6C)c(C)c4)c3n2)CC1 | SNU-216 | – | – | 0.0182
CN1CCC(NC(=O)c2ccc(-c3cc(C4CC4)c4oc5c(c4c3)CCN(C(=O)/C=C/c3ccc(N)nc3)C5)nn2)C(F)(F)C1 (stereo not drawn) | U2OS | CCK-8 | 72 h | 3.49
C=CC(=O)N1CCN(c2nc(=O)n(-c3c(C)ccnc3C(C)C)c3nc(-c4c(O)cccc4F)c(F)cc23)[C@@H](C)C1 | NCI-H1792 | ATP luminescence | – | > 1
Cc1nc(Nc2ccc3c(c2)/C(=C/c2ccccc2C)C(=O)N3)c2ccccc2n1 | H22 | MTT | – | 9.92
Cc1noc2c1-c1ccccc1C(c1ccc(Cl)cc1)=N[C@H]2CC(N)=O | NB-4 | ATP luminescence | 72 h | 0.76
Cc1nc(Nc2ccc3c(c2)/C(=C/c2ccccc2)C(=O)N3Cc2ccccc2)c2ccccc2n1 | H22 | MTT | – | 1.08
Nc1ccc(/C=C/C(=O)N2CCc3c(oc4c(-c5ccc(F)cc5)cc(-c5ncc(C(=O)N6CCC(F)(F)CC6)cn5)cc34)C2)cn1 | U2OS | CCK-8 | 72 h | 5.74
COc1cc2c3c(n(CCCNC(C)C)c(=O)c2cc1OC)-c1nc2c(cc1C3=O)OCO2 | L-363 | MTS | 72 h | 0.126
Cc1nc(Nc2ccc3c(c2)/C(=C/c2ccccc2)C(=O)N3C)c2ccccc2n1 | H22 | MTT | – | 5.34
N[C@H]1CC[C@H](N[C@@H]2C[C@H]2c2ccccc2)CC1 | U2OS | resazurin | – | 346
Cc1nc(NC(=O)N2CCC[C@H]2C(N)=O)sc1-c1ccnc(C(C)(C)C(F)(F)F)c1 | H22 | MTT | – | 25.4
COc1cc2c3c(n(CCCN4CCOCC4)c(=O)c2cc1OC)-c1nc2c(cc1C3=O)OCO2 | L-363 | MTS | 72 h | 0.342
